A selection: hits, their analogues and other compounds. The true share with any hit is near 3.4%.
APOBEC3G inh = blocks human APOBEC3G single-stranded DNA deamination | inhibition, % at 20 µM | recombinant A3G, ssDNA deamination FAM/TAMRA fluorescence | Q9HC16 | 330,000 tested, 0.28% active;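 active means inhibition of at least 40% at 20 µM, with no more than 30% in the related APOBEC3A deaminase screen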;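 further: plate controls were DMSO wells with A3G for no effect and wells lacking A3G enzyme for full effect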
Target sequence (Q9HC16 whole entry, looked up): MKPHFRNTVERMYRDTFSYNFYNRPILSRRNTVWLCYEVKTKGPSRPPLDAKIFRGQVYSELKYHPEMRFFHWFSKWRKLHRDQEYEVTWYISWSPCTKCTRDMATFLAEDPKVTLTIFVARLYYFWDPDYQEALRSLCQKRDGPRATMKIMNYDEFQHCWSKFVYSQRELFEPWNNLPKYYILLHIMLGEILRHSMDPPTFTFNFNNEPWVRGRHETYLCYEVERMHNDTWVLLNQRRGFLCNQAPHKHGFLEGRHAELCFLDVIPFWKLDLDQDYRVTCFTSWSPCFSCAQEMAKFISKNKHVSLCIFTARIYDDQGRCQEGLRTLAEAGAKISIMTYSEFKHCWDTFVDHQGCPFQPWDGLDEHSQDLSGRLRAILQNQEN
UCH37 inh = human UCH37 deubiquitinating enzyme inhibition; AID 588478; inhibition, % (concentration not given with the values); 330,000 tested, 0.33% active; purified proteasome/UCH37, Ub-AMC cleavage fluorescence; Q9Y5K5;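 active means mean inhibition over replicate wells above about 20%, limit read from the data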;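 further: 0% = compound-free wells with enzyme and 100% = wells lacking proteasome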
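Material: Human UCH37 enzyme supplied as purified proteasome complex | Schedule: 30 min compound-proteasome preincubation then 25 min substrate reaction, room temperature | Detection: AMC fluorescence from Ub-AMC cleavage, excitation 355 nm, emission 460 nm | Benchmarks: Wells without proteasome as full block, compound-free enzyme plus substrate as uninhibited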
A3A deaminase = human APOBEC3A DNA deaminase inhibition; 330,000 tested, 0.41% active; P31941; AID 493011; inhibition, % at 20 µM; recombinant A3A, FAM/TAMRA ssDNA deamination fluorescence;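 active means at least 40% inhibition at 20 µM here, with at most 30% in a related deaminase screen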;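 further: plate controls were A3A with DMSO for no effect and wells lacking A3A enzyme for full effect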
Target sequence (P31941 whole entry, looked up): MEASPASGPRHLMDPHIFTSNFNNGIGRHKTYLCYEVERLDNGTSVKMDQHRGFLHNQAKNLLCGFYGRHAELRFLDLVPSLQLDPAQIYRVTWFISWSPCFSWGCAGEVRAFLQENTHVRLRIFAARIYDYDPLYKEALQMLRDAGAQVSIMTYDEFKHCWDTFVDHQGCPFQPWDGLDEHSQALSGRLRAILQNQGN
Arrestin-AP2 inh = inhibitors of human beta-arrestin and AP2 interaction. FITC-arrestin peptide / GST-AP2 beads, flow cytometry; AP2 beta2 appendage carries R879A mutation. inhibition, % at 10 µM. 340,000 tested, 0.31% active. AID 504490;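 active means inhibition above a set limit, near 3 SD of compounds lacking own fluorescence, cut at about 54% in these data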;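 further: plate controls were DMSO wells for no effect and 5 µM unlabelled arrestin peptide for full effect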
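Measured by: flow cytometry, FL1 (488/535 nm); Material: AP2 appendage R879A on GSH beads; Evaluation: percent response; Timing: pre-incubation 12 min, peptide binding 1 h, room temperature; Also added: 50 nM FITC-arrestin peptide; Medium: PBS with 0.05% Tween 20 and 0.1% BSA.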
PolyA inhibitor = inhibitors of polyadenylation in S. cerevisiae; S. cerevisiae SKY197-pL101 polyadenylation reporter, beta-gal luminescence; efflux-impaired pdr1/pdr3 knockout yeast; score 100 = 6 SD above DMSO; activity score, % at 12 µM; 300,000 tested, 0.02% active; AID 1875;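 active means lowest replicate activity score at least 50, where 100 means six control SD above control mean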;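 further: yeast exposed to compound for 9 h at 30 °C; higher score means more reporter readthrough which indicates perturbed polyadenylation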
AHR activator = activators of human aryl hydrocarbon receptor | P35869 | AHR-responsive luciferase reporter cells, luminescence | activation, % at 5 µM | 320,000 tested, 2.5% active | AID 2796; in the data active means activation above about 47%;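 further: 0% = vehicle wells and 100% = reference agonist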
An asterisk follows results filed as active; i = inactive; nt = no result given.

SMILES	APOBEC3G inh	UCH37 inh	A3A deaminase	Arrestin-AP2 inh	PolyA inhibitor	AHR activator
Cc1cc(C)cc(N2C(=O)/C(=C\c3ccc(N4CCN(C)CC4)o3)C(=O)NC2=S)c1	-4	24*	-1	4	-33	-2
CCC(=NCCCn1ccnc1)c1c(O)n(Cc2ccccc2)c(=O)[nH]c1=O	-3	-2	1	-3	7	48*
Fc1cccc(F)c1-c1nc(-c2ccc(Cl)cc2)no1	2	3	1	4	26	73*
COC(=O)C1=C(c2ccc(F)cc2F)C[C@@H]2CC[C@H]1N2C(=O)NCCNC(C)=O	-9	25*	-2	nt	nt	-2
CCCc1nc2ccccc2c(=O)n1-c1ccccc1OC	0	-2	3	-12	-12	3
CCn1nc(-c2cccs2)nc2c(=O)n(C)c(=O)nc1-2	nt	95*	nt	8	nt	nt
O=C(CSC1c2ccccc2-c2ccccc21)NN=Cc1ccc(C(=O)O)cc1	nt	2	nt	nt	nt	nt
O=[N+]([O-])c1ccc(N2CCNCC2)cc1NCc1ccco1	-6	9	-7	49	-7	71*
Cc1c(C=NO)c2ccccc2n1C	nt	1	nt	nt	nt	nt
Cc1noc(C)c1CSCC(=O)Nc1ccc(C#N)c(Cl)c1	-6	7	0	-14	nt	1
Oc1ccc(C=NNP(=S)(c2ccccc2)c2ccccc2)cc1	nt	4	nt	nt	nt	nt
O=C(O)c1cc[c]([Hg][Cl])cc1	92	nt	97	95*	nt	-2
Oc1c(Cl)c(Cl)c(Cl)c(Cl)c1Cl	-8	0	-2	-3	-6	79*
COC(=O)C1=C(c2cc3ccccc3o2)C[C@@H]2CC[C@H]1N2C(=O)NCCO	-6	27*	-1	-4	-12	3
CP(=O)(Nc1ccc(Cl)cc1)c1nc2c(s1)CCCC2 (configuration not stated)	-6	1	-8	-2	3	70*
CCOC(=O)c1cc(C(O)(C(=O)OC)C(F)(F)F)c(N=CN(C)C)o1 (configuration not stated)	nt	10	nt	nt	nt	nt
CCCC(C)n1[nH]c(=O)c2c1NC(=O)CSC2c1ccc(OC)cc1 (configuration not stated)	-8	20*	-5	8	-1	1
O=Cc1cn(Cc2c(F)cccc2Cl)c2ccccc12	-4	2	1	-11	-20	-1
COc1ccc(/C=C2\C(=NO)C3CCN2CC3)cc1	nt	2	nt	nt	nt	nt
Cc1ccc2c(c1N)C(=O)c1ccccc1C2=O	-6	nt	3	1	nt	73*
Cc1cc(/C=C2\C(=O)NC(=O)N(c3ccc(Br)cc3)C2=O)c(C)n1C	-1	-4	0	0	1	64*
C[C@H]1CCCC=CC2C[C@H](O)CC2[C@H](O)C=CC(=O)O1 (some centres not stated)	nt	0	nt	nt	nt	nt
COc1cc(C=NNC(=O)Cn2c([N+](=O)[O-])cnc2C)ccc1OC(=O)N(C)C	nt	3	nt	nt	nt	nt
NC(=N[N+](=O)[O-])N1CCN(C(=O)OC2CCCC2)CC1	nt	1	nt	nt	nt	nt
COc1cc(C(=O)NN=CC23CC[C@@H](O)CC2(O)CC[C@@H]2[C@@H]3CCC3(C)C(C4=CC(=O)OC4)CCC23O)ccc1O (some centres not stated)	nt	3	nt	nt	nt	nt
SMILES	APOBEC3G inh	UCH37 inh	A3A deaminase	Arrestin-AP2 inh	PolyA inhibitor	AHR activator
CCCCc1nc2ccccc2c(=O)n1-c1ccccc1O	-2	-1	-3	34	1	73*
CCOC(=O)c1c(C)n(Cc2ccccc2)c2ccc(OCC(O)Cn3nc(C)cc3C)cc12 (configuration not stated)	-2	2	-3	-4	nt	55*
O=C(c1ccc2c(c1)OCO2)C1CCCN(Cc2c(F)cccc2Cl)C1 (configuration not stated)	-8	2	-3	-2	8	48*
COc1ccc(C(=O)ON=C(C(N)=O)P(=O)(OC(C)C)OC(C)C)cc1	nt	4	nt	nt	nt	nt
N[C@@H](Cc1c[nH]c2ccccc12)c1nnc(SCc2ccccc2)o1	-2	3	1	-3	-4	74*
Nc1ccc(N=Nc2ccccc2)cc1	-11	12	-7	-47	-8	-4
COc1ccc2c3c([nH]c2c1)C(C)=NCC3	-5	-329	-2	-7	-5	50*
CC(=NCc1ccc2c(c1)OCO2)c1c(O)n(C)c(=O)n(C)c1=O	0	5	-1	5	-6	58*
O=C(NN=CC1C(=O)NC(=S)N(c2ccccc2)C1=O)c1cc(Br)c(O)c(Br)c1 (configuration not stated)	nt	-1	nt	nt	nt	nt
CCCC(=NO)c1c[nH]c2ccccc12	nt	-5	nt	nt	nt	nt
CCOc1ccc(-n2c(-c3cccs3)nc3ccccc3c2=O)cc1	-7	-15	3	-6	-31	-2
CNC(=O)ON=C(N)Cc1csc2ccccc12	nt	1	nt	nt	nt	nt
CN1CCN(c2ccc([N+](=O)[O-])c(NCc3ccco3)c2)CC1	1	11	5	-1	-2	63*
C[N+]1(C)[C@@H]2CC(OC(=O)[C@H](CO)c3ccccc3)C[C@H]1[C@@H]1O[C@@H]12 (some centres not stated)	-1	0	0	-2	24	-2
COCCOC(=O)c1c(N)n(Cc2ccccc2)c2nc3ccccc3nc12	-4	i	-1	-2	-8	13
CCC(CC(c1ccccc1)c1c(O)c2ccccc2oc1=O)=NNC(N)=S (configuration not stated)	nt	-2	nt	nt	nt	nt
CNC(=O)ON=C(N)Cc1csc2ccc(Cl)cc12	nt	3	nt	nt	nt	nt
COP(=O)(OC)C(C=O)=NNc1ccc([N+](=O)[O-])cc1	nt	20*	nt	nt	nt	nt
Cc1nn(Cc2ccccc2Cl)c(C)c1C(=O)OCC(=O)N1CC(C)OC(C)C1 (configuration not stated)	-7	2	-3	1	1	52*
CCC(=O)C(CCN1CCOCC1)(c1ccccc1)c1ccccc1	-4	0	-4	13	3	-2
Nc1c(C(=O)NCc2ccco2)c2nc3ccccc3nc2n1Cc1ccccc1	-5	-234	-2	-1	-2	4
COc1cc(C=NNC(=O)CN2CC(c3ccccc3)CC2=O)ccc1OC(=O)N(C)C (configuration not stated)	nt	4	nt	nt	nt	nt
COCC(C)OC(=O)c1c(N)n(Cc2ccco2)c2nc3ccccc3nc12 (configuration not stated)	9	i	14	3	-5	63*
CCOC(=O)c1c(N)n(Cc2ccco2)c2nc3ccccc3nc12	-7	i	3	8	nt	75*

Assay outcomes from PubChem BioAssay.
